Source: PubChem (Broad Institute)
Sampled rows, rich in hits. Any-hit rate of the full collection: about 4.3%.
CAL PDZ FP-1 = CAL PDZ peptide-binding inhibitors, primary screen, biochemical, fluorescence polarization, Cer-tagged CAL PDZ, HTS. AID 504414, 2011. Golgi-associated PDZ and coiled-coil motif-containing protein (Homo sapiens), Q9HD26. purified CAL PDZ, TMR-peptide fluorescence polarization, 1 h. 330,000 compounds, 0.02% hits. inhibition, % at 20 µM;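 active = highest replicate inhibition of at least 40%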;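 note: plate controls were DMSO neutral control wells for no effect and unlabeled competitor peptide control wells for full effect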
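Read-out basis: mP drop reported as inhibition | Assay system: Tagged CAL PDZ protein CerCALP, purified | Benchmarks: Unlabelled peptide for full inhibition, DMSO wells as neutral | Schedule: 1 h incubation at room temperature before polarization reading | Buffer or medium: Sodium phosphate/NaCl buffer pH 7.4 with TCEP, IgG, Thesit | Doses: Single point, 20 µM | Measured by: Fluorescence polarization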
ALR H2O2 inh = inhibitors of human ALR sulfhydryl oxidase, primary screen, biochemical, H2O2 detection, HRP-luminol luminescence, single point; 290,000 compounds, 3.8% hits; inhibition, % (concentration not given with the values); AID 485317, 2010; purified ALR, DTT oxidation; FAD-linked sulfhydryl oxidase ALR (Homo sapiens), P55789;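 active = mean replicate inhibition above about 79%, with every replicate also reaching it, limit read from the data; inconclusive = only one of the two criteria met; inactive = mean below limit and not every replicate reaching it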
Target sequence (P55789 whole entry, looked up): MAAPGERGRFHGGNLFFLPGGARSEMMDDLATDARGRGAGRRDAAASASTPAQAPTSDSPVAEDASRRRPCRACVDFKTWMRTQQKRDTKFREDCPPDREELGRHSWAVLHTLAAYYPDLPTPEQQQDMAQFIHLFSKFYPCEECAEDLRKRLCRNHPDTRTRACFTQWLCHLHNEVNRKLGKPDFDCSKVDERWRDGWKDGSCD
DYRK1A inh = rat Dyrk1A kinase inhibitors, primary screen, biochemical, single point, plate reader; 310,000 compounds, 0.43% hits; AID 504441, 2011; inhibition, % at 12.5 µM; ADP-Glo luminescence, NFATc1 peptide; Dual specificity tyrosine-phosphorylation-regulated kinase 1A (Rattus norvegicus), Q63470; in the data active = inhibition above about 50%;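 note: plate controls were vehicle with enzyme for no effect and no enzyme for full effect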
Rtt109 HAT inh = inhibitors of C. albicans Rtt109/Vps75 HAT, primary screen, biochemical, ThioGlo CoA-SH fluorescence, plate reader. purified Rtt109/Vps75, 4 h. 330,000 compounds, 0.16% hits. inhibition, % at 34.9 µM. Histone acetyltransferase RTT109 (Candida albicans (strain SC5314 / ATCC MYA-2876)), …. AID 540336, 2011;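 active = inhibition of at least 50% in every replicate; inconclusive = best replicate reaches 50% inhibition but some replicates fall short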
Target sequence (Q5AAJ8 whole entry, looked up): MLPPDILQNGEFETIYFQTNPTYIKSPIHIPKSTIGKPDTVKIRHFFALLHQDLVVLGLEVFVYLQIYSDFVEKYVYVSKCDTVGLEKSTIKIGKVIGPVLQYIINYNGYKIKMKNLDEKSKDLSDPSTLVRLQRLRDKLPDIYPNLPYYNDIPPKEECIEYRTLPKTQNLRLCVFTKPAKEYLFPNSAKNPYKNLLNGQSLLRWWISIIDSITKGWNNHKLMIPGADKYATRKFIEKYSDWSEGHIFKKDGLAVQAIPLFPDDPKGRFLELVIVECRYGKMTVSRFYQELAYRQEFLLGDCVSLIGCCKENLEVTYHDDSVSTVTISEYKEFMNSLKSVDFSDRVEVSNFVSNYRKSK
CAL PDZ FP-2 = untagged CAL PDZ binding inhibitors, primary screen, biochemical, fluorescence polarization, HTS; purified CAL PDZ, TMR-peptide fluorescence polarization, 1 h; inhibition, % at 24.9 µM; Golgi-associated PDZ and coiled-coil motif-containing protein (Homo sapiens), Q9HD26; 300,000 compounds, 0.92% hits;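 active = mean inhibition of at least 30% with at least half of replicates also reaching 30%; inconclusive = no clear call, values can overlap the other calls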;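 note: 0% = DMSO neutral control and 100% = excess unlabeled competitor peptide PRC23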
Starred values were filed as active, the others as inactive.

For O=C(N/N=C/c1ccc(O)cc1)c1cc[n+](Cc2ccccc2)cc1 the results were CAL PDZ FP-1 -3, ALR H2O2 inh 99*, DYRK1A inh -1, Rtt109 HAT inh 3 and CAL PDZ FP-2 -1.
For Clc1ccccc1N=C1NN=C(c2cccs2)CS1 the results were CAL PDZ FP-1 -3, ALR H2O2 inh 20, DYRK1A inh 9, Rtt109 HAT inh 6 and CAL PDZ FP-2 -2.
Screening CCC(C)[C@H](NC(=O)C1CCN(C(=O)[C@H](Cc2ccccc2)NS(=O)(=O)c2ccc(C)cc2)CC1)C(=O)O (some centres undefined) returned CAL PDZ FP-1 0, ALR H2O2 inh 7, DYRK1A inh -2, Rtt109 HAT inh 2 and CAL PDZ FP-2 -7.
For O=C(Nc1c(C(=O)O)[nH]c2ccccc12)NC1CCCCC1 the results were CAL PDZ FP-1 0, ALR H2O2 inh 98*, DYRK1A inh 6, Rtt109 HAT inh 13 and CAL PDZ FP-2 0.
Screening COCCCNC(=O)C1CCC(=O)N(c2ccc3c(c2)OCO3)C1c1ccc(OC)cc1 (centres undefined) returned CAL PDZ FP-1 1, ALR H2O2 inh -3, DYRK1A inh 9, Rtt109 HAT inh -7 and CAL PDZ FP-2 active.
`Cn1c(=O)oc2cc(S(=O)(=O)CCC(=O)Nc3ccccc3)ccc21` gave CAL PDZ FP-1 -1, ALR H2O2 inh -8, Rtt109 HAT inh -2 and CAL PDZ FP-2 5.
For COc1ccc(Cl)cc1C(=O)NNC(=O)CSc1nncn1C the results were CAL PDZ FP-1 0, ALR H2O2 inh -9, DYRK1A inh 1, Rtt109 HAT inh 2 and CAL PDZ FP-2 -1.
For CCN1CCN(CCNC(=O)Nc2ccc([N+](=O)[O-])cc2)CC1 the results were CAL PDZ FP-1 1, ALR H2O2 inh 1, DYRK1A inh -7, Rtt109 HAT inh 2 and CAL PDZ FP-2 -3.
Screening C=CCOC(=O)C(=O)/C=C/c1ccc2c(c1)Cc1ccccc1-2 returned CAL PDZ FP-1 -2, ALR H2O2 inh 5, DYRK1A inh 3, Rtt109 HAT inh -2 and CAL PDZ FP-2 -7.
For O=C(N/N=C/c1ccc(O)c(O)c1)NC12CC3CC(CC(C3)C1)C2 the results were CAL PDZ FP-1 -3, ALR H2O2 inh 99*, DYRK1A inh 5 and CAL PDZ FP-2 0.
`Cc1cc(CN2C(=O)c3ccccc3C2=O)no1` gave CAL PDZ FP-1 -3, ALR H2O2 inh -2, Rtt109 HAT inh 57* and CAL PDZ FP-2 -4.
COc1ccc(C(=O)O)cc1S(N)(=O)=O was read as CAL PDZ FP-1 -2, ALR H2O2 inh -1, Rtt109 HAT inh 2 and CAL PDZ FP-2 32*.
For CN(C)c1cccc(C(=O)NNC(=O)NC2CCCCC2)c1 the results were CAL PDZ FP-1 -3, ALR H2O2 inh 13, DYRK1A inh 1, Rtt109 HAT inh 2 and CAL PDZ FP-2 -1.
Screening CC1(C)CC2CC(C)(CN2Cc2c(O)ccc3ccccc23)C1 (centres undefined) returned CAL PDZ FP-1 -3, ALR H2O2 inh 95*, DYRK1A inh 1, Rtt109 HAT inh 12 and CAL PDZ FP-2 -2.
`COc1cc(C(=O)NC(C)c2cc(C)ccc2C)ccc1OCC(=O)N1CCOCC1` (centres undefined) gave CAL PDZ FP-1 -1, DYRK1A inh -3, Rtt109 HAT inh -12 and CAL PDZ FP-2 -2.
`Cc1oc(-c2ccccc2F)nc1CS(=O)CC(=O)NCc1ccccc1` (centres undefined) gave CAL PDZ FP-1 -3, ALR H2O2 inh 97*, DYRK1A inh 2, Rtt109 HAT inh 2 and CAL PDZ FP-2 -6.
For CN1CC(c2ccccc2)Oc2ccccc2C1=S (centres undefined) the results were CAL PDZ FP-1 0, ALR H2O2 inh 0, DYRK1A inh 4, Rtt109 HAT inh -6 and CAL PDZ FP-2 67*.
For CCCCCCCCNCCS(=O)(=O)NCCCCCCCC the results were CAL PDZ FP-1 -1, DYRK1A inh 8, Rtt109 HAT inh 11 and CAL PDZ FP-2 -2.
CCCn1nc(NC(=O)C2CCCO2)c2cc3cc(C)ccc3nc21 (centres undefined) was read as CAL PDZ FP-1 -1, ALR H2O2 inh 24, DYRK1A inh -5, Rtt109 HAT inh -6 and CAL PDZ FP-2 0.
`NC(=O)c1ccc(Nc2nnc(-c3ccc(O)cc3)c3ccccc23)cc1` gave CAL PDZ FP-1 -3, ALR H2O2 inh 96*, Rtt109 HAT inh -2 and CAL PDZ FP-2 -5.
`O=C(OCC(=O)N1CCCc2ccccc21)c1cc(S(=O)(=O)N2CCOCC2)ccc1F` gave CAL PDZ FP-1 -1, ALR H2O2 inh 2, DYRK1A inh -2, Rtt109 HAT inh -15 and CAL PDZ FP-2 -3.
O=S1(=O)CC=C(CSC(=S)NC2CCS(=O)(=O)C2)C1 (centres undefined) was read as CAL PDZ FP-1 -1, ALR H2O2 inh 99*, DYRK1A inh -2, Rtt109 HAT inh -28 and CAL PDZ FP-2 17.
`S=c1[nH]c2ccc(Cl)cc2s1` gave CAL PDZ FP-1 -1, ALR H2O2 inh 99*, DYRK1A inh 18, Rtt109 HAT inh 6 and CAL PDZ FP-2 -21.
`O=C(Nc1ccc(Cl)cc1)c1csc(-c2ccccc2)n1` gave CAL PDZ FP-1 -4, ALR H2O2 inh 0, DYRK1A inh -3, Rtt109 HAT inh 2 and CAL PDZ FP-2 -2.
`O=C(O)Cn1cc(/C=c2/sc3nc4ccccc4n3c2=O)c2ccccc21` gave ALR H2O2 inh 99*, DYRK1A inh 47, Rtt109 HAT inh 0 and CAL PDZ FP-2 1.
Screening COCCn1c(C)cc(C(=O)COC(=O)c2ccc3c(c2)NC(=O)CS3)c1C returned CAL PDZ FP-1 -2, ALR H2O2 inh 98*, DYRK1A inh -1, Rtt109 HAT inh -2 and CAL PDZ FP-2 -3.
O=C1Nc2ccc([N+](=O)[O-])cc2OC1CCN1CCN(c2ccccc2)CC1 (centres undefined) was read as CAL PDZ FP-1 0, ALR H2O2 inh 94*, DYRK1A inh 0, Rtt109 HAT inh 14 and CAL PDZ FP-2 -4.
For O=C(COc1ccccc1)NCCSCc1ccco1 the results were CAL PDZ FP-1 0, ALR H2O2 inh 82*, DYRK1A inh 10, Rtt109 HAT inh 15 and CAL PDZ FP-2 -4.
Screening COc1cc2[nH]c(=S)nc(NCCCOC(C)C)c2cc1OC returned CAL PDZ FP-1 -2, ALR H2O2 inh 5, DYRK1A inh 3, Rtt109 HAT inh -2 and CAL PDZ FP-2 42*.
CCOC(=O)Nc1sc(=S)n(C)c1C was read as CAL PDZ FP-1 0, ALR H2O2 inh 93*, DYRK1A inh 1, Rtt109 HAT inh 1 and CAL PDZ FP-2 -4.
